# Assay results reported in ChEMBL document CHEMBL2321812 (J Med Chem, 2013).
# Calls of active or inactive are those of the source. The rule behind the calls is not given here.
# Experiments:
# [1] = Bioavailability in male ICR mouse measured from AUC (0 to infinity) at 5 mg/kg, ip; assay type: ADME, organism-based; conditions: in vivo
# Summary of the method: (§1)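 Intraperitoneal dosing was 5 mg/kg, referenced to 1 mg/kg i.v., both in 5% DMSO/50% PEG400/45% saline, in male and female ICR mice. Plasma was sampled from 5 min to 24 h and measured by HPLC-MS/MS.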
# [2] = Apparent volume of distribution in male ICR mouse at 1 mg/kg, iv; assay type: ADME, organism-based; parameters: dose 1 mg/kg, route intravenous; conditions: in vivo, read-out: Vz
# Summary of the method: (§2)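 Single 1 mg/kg i.v. injection to male and female ICR mice (18.2-26.0 g) in 5% DMSO/50% PEG400/45% saline. Blood was taken by cardiac puncture after CO2 euthanasia at 5, 15, 30 min and 1, 2, 4, 8, 24 h post dose.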
# [3] = AUC (0 to infinity) in male ICR mouse at 5 mg/kg, ip; assay type: ADME, organism-based; parameters: time infinity, dose 5 mg/kg, route intraperitoneal; conditions: plasma
# Summary of the method: (§3)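 Male and female ICR mice (18.2-26.0 g) got 5 mg/kg i.p. in 5% DMSO/50% PEG400/45% saline. Terminal cardiac blood was drawn after CO2 euthanasia at 5, 15, 30 min and 1, 2, 4, 8, 24 h.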
# [4] = Cmax in male ICR mouse at 5 mg/kg, po; assay type: ADME, organism-based; parameters: dose 5 mg/kg, route oral; conditions: in vivo
# Summary of the method: (§4)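 Oral gavage at 5 mg/kg in 10% NMP/60% PEG400/30% saline to overnight-fasted (10-15 h) male and female ICR mice (18.2-26.0 g). Blood was taken by cardiac puncture after CO2 euthanasia at 5, 15, 30 min and 1, 2, 4, 8, 24 h.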
# [5] = Half life in female ICR mouse at 5 mg/kg, po; assay type: ADME, organism-based; parameters: dose 5 mg/kg, route oral; conditions: in vivo; summary of the method: as §4
# [6] = Tmax in male ICR mouse at 1 mg/kg, iv; assay type: ADME, organism-based; parameters: dose 1 mg/kg, route intravenous; conditions: in vivo; summary of the method: as §2
# [7] = molecular target: Poly [ADP-ribose] polymerase 1 (Homo sapiens) (UniProt P09874); assay: Inhibition of PARP1 (unknown origin) up to 20 uM by NAD+-dependent autopoly(ADP ribosyl)lation assay
# Sequence of Poly [ADP-ribose] polymerase 1 (Homo sapiens) (P09874 whole entry): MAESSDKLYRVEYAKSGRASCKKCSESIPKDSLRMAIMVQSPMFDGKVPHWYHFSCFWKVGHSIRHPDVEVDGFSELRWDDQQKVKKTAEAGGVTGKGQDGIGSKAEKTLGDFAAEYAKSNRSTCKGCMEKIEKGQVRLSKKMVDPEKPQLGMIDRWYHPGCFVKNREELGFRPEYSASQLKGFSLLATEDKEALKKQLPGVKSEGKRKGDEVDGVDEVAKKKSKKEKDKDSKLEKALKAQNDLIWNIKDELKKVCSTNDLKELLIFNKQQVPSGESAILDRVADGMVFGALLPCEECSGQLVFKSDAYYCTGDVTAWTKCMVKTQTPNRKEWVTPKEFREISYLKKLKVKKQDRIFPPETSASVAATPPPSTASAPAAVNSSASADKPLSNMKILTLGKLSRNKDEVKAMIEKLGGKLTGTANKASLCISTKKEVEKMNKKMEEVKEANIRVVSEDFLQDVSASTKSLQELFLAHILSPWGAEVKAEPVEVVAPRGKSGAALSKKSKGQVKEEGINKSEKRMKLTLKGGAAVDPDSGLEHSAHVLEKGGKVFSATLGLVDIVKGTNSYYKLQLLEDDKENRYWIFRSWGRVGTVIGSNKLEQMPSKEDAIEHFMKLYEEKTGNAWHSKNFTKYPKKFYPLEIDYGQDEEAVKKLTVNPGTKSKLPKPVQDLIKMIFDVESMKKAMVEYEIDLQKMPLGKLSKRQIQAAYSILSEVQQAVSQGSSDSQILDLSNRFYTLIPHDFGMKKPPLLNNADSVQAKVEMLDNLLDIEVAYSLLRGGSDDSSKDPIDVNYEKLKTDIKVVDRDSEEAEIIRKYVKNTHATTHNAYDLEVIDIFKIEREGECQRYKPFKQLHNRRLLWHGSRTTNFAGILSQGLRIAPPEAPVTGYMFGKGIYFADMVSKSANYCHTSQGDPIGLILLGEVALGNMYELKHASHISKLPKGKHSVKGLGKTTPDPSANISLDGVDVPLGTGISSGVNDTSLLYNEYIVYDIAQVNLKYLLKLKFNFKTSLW
# Summary of the method: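 PARP1 was tested with a chemiluminescent poly(ADP-ribosyl)ation assay kit over a range of concentrations. Each point was run in duplicate and the experiment was done twice. Luminescence was read and IC50 was fitted to a Langmuir binding isotherm.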
# [8] = Clearance in female ICR mouse at 1 mg/kg, iv; assay type: ADME, organism-based; parameters: dose 1 mg/kg, route intravenous; conditions: in vivo; summary of the method: as §2
# [9] = AUC (0 to infinity) in male ICR mouse at 1 mg/kg, iv; assay type: ADME, organism-based; parameters: time infinity, dose 1 mg/kg, route intravenous; conditions: plasma; summary of the method: as §2
# [10] = Mean residence time (0 to infinity) in female ICR mouse at 5 mg/kg, ip; assay type: ADME, organism-based; parameters: dose 5 mg/kg, route intraperitoneal; conditions: in vivo; summary of the method: as §3
# [11] = Cmax in male ICR mouse at 1 mg/kg, iv; assay type: ADME, organism-based; parameters: dose 1 mg/kg, route intravenous; conditions: in vivo; summary of the method: as §2
# [12] = Half life in male ICR mouse at 5 mg/kg, ip; assay type: ADME, organism-based; parameters: dose 5 mg/kg, route intraperitoneal; conditions: in vivo; summary of the method: as §3
# [13] = Mean residence time (0 to infinity) in female ICR mouse at 5 mg/kg, po; assay type: ADME, organism-based; parameters: dose 5 mg/kg, route oral; conditions: in vivo; summary of the method: as §4
# [14] = Tmax in female ICR mouse at 5 mg/kg, po; assay type: ADME, organism-based; parameters: dose 5 mg/kg, route oral; conditions: in vivo; summary of the method: as §4
# [15] = AUC (0 to infinity) in male ICR mouse at 5 mg/kg, po; assay type: ADME, organism-based; parameters: time infinity, dose 5 mg/kg, route oral; conditions: plasma; summary of the method: as §4
# Mus musculus [16] = assay: Bioavailability in male ICR mouse measured from AUC (0 to t) at 5 mg/kg, ip; assay type: ADME, organism-based; conditions: in vivo; summary of the method: as §1
# [17] = AUC (0 to t) in female ICR mouse at 5 mg/kg, ip; assay type: ADME, organism-based; parameters: dose 5 mg/kg, route intraperitoneal; conditions: plasma; summary of the method: as §3
# [18] = Oral bioavailability in female ICR mouse measured from AUC (0 to t) at 5 mg/kg; assay type: ADME, organism-based; conditions: in vivo
# Summary of the method: (§5)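 Oral 5 mg/kg (10% NMP/60% PEG400/30% saline, after 10-15 h fast) was compared with 1 mg/kg i.v. (5% DMSO/50% PEG400/45% saline) in male and female ICR mice. Plasma from 5 min to 24 h was measured by HPLC-MS/MS.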
# [19] = AUC (0 to infinity) in female ICR mouse at 1 mg/kg, iv; assay type: ADME, organism-based; parameters: time infinity, dose 1 mg/kg, route intravenous; conditions: plasma; summary of the method: as §2
# [20] = Oral bioavailability in female ICR mouse measured from AUC (0 to infinity) at 5 mg/kg; assay type: ADME, organism-based; conditions: in vivo; summary of the method: as §5
# [21] = Tmax in female ICR mouse at 1 mg/kg, iv; assay type: ADME, organism-based; parameters: dose 1 mg/kg, route intravenous; conditions: in vivo; summary of the method: as §2
# [22] = Clearance in male ICR mouse at 1 mg/kg, iv; assay type: ADME, organism-based; parameters: dose 1 mg/kg, route intravenous; conditions: in vivo; summary of the method: as §2
# [23] = Tmax in male ICR mouse at 5 mg/kg, po; assay type: ADME, organism-based; parameters: dose 5 mg/kg, route oral; conditions: in vivo
# Summary of the method: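 Male and female ICR mice (18.2-26.0 g), fasted overnight (10-15 h) before oral dosing; single gavage at 5 mg/kg in 10% NMP, 60% PEG400, 30% saline. Blood taken by cardiac puncture after CO2 euthanasia at 5, 15, 30 min and 1, 2, 4, 8, 24 h. Heparinised plasma assayed by HPLC-MS/MS. Tmax is the time to reach Cmax.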
# [24] = Mean residence time (0 to infinity) in male ICR mouse at 5 mg/kg, ip; assay type: ADME, organism-based; parameters: dose 5 mg/kg, route intraperitoneal; conditions: in vivo; summary of the method: as §3
# [25] = Cmax in female ICR mouse at 5 mg/kg, ip; assay type: ADME, organism-based; parameters: dose 5 mg/kg, route intraperitoneal; conditions: in vivo; summary of the method: as §3
# [26] = Oral bioavailability in male ICR mouse measured from AUC (0 to t) at 5 mg/kg; assay type: ADME, organism-based; conditions: in vivo; summary of the method: as §5
# Mus musculus [27] = assay: Bioavailability in female ICR mouse measured from AUC (0 to t) at 5 mg/kg, ip; assay type: ADME, organism-based; conditions: in vivo; summary of the method: as §1
# [28] = Half life in female ICR mouse at 5 mg/kg, ip; assay type: ADME, organism-based; parameters: dose 5 mg/kg, route intraperitoneal; conditions: in vivo; summary of the method: as §3
# [29] = AUC (0 to t) in female ICR mouse at 1 mg/kg, iv; assay type: ADME, organism-based; parameters: dose 1 mg/kg, route intravenous; conditions: plasma; summary of the method: as §2
# [30] = Bioavailability in female ICR mouse measured from AUC (0 to infinity) at 5 mg/kg, ip; assay type: ADME, organism-based; conditions: in vivo; summary of the method: as §1
# [31] = AUC (0 to infinity) in female ICR mouse at 5 mg/kg, ip; assay type: ADME, organism-based; parameters: time infinity, dose 5 mg/kg, route intraperitoneal; conditions: plasma; summary of the method: as §3
# [32] = Mean residence time (0 to infinity) in male ICR mouse at 5 mg/kg, po; assay type: ADME, organism-based; parameters: dose 5 mg/kg, route oral; conditions: in vivo; summary of the method: as §4
# [33] = Apparent volume of distribution in female ICR mouse at 1 mg/kg, iv; assay type: ADME, organism-based; parameters: dose 1 mg/kg, route intravenous; conditions: in vivo, read-out: Vz; summary of the method: as §2
# [34] = AUC (0 to t) in female ICR mouse at 5 mg/kg, po; assay type: ADME, organism-based; parameters: dose 5 mg/kg, route oral; conditions: plasma; summary of the method: as §4
# [35] = AUC (0 to t) in male ICR mouse at 1 mg/kg, iv; assay type: ADME, organism-based; parameters: dose 1 mg/kg, route intravenous; conditions: plasma; summary of the method: as §2
# [36] = Tmax in male ICR mouse at 5 mg/kg, ip; assay type: ADME, organism-based; parameters: dose 5 mg/kg, route intraperitoneal; conditions: in vivo; summary of the method: as §3
# [37] = Mean residence time (0 to infinity) in male ICR mouse at 1 mg/kg, iv; assay type: ADME, organism-based; parameters: dose 1 mg/kg, route intravenous; conditions: in vivo; summary of the method: as §2
# [38] = Cmax in female ICR mouse at 5 mg/kg, po; assay type: ADME, organism-based; parameters: dose 5 mg/kg, route oral; conditions: in vivo; summary of the method: as §4
# [39] = Half life in female ICR mouse at 1 mg/kg, iv; assay type: ADME, organism-based; parameters: dose 1 mg/kg, route intravenous; conditions: in vivo; summary of the method: as §2
# [40] = Half life in male ICR mouse at 5 mg/kg, po; assay type: ADME, organism-based; parameters: dose 5 mg/kg, route oral; conditions: in vivo; summary of the method: as §4
# Cytochrome P450 3A4 = Cytochrome P450 3A4 (Homo sapiens, UniProt P08684); assay: Inhibition of CYP3A4 (unknown origin)
# Sequence of Cytochrome P450 3A4 (P08684 whole entry): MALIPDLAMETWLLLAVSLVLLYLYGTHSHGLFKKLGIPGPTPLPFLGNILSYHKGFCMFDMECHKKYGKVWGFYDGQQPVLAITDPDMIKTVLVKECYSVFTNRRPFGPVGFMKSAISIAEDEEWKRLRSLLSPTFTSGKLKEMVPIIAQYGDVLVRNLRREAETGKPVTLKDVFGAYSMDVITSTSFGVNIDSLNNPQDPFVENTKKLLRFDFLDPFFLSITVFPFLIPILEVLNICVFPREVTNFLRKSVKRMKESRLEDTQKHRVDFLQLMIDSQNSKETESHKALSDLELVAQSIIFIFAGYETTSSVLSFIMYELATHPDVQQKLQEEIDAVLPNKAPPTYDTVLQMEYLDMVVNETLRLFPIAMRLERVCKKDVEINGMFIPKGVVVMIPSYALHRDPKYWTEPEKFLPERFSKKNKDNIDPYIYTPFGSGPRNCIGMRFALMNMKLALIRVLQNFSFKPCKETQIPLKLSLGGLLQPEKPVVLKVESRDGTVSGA
# [41] = AUC (0 to t) in male ICR mouse at 5 mg/kg, po; assay type: ADME, organism-based; parameters: dose 5 mg/kg, route oral; conditions: plasma; summary of the method: as §4
# [42] = Tmax in female ICR mouse at 5 mg/kg, ip; assay type: ADME, organism-based; parameters: dose 5 mg/kg, route intraperitoneal; conditions: in vivo; summary of the method: as §3
# [43] = Mean residence time (0 to infinity) in female ICR mouse at 1 mg/kg, iv; assay type: ADME, organism-based; parameters: dose 1 mg/kg, route intravenous; conditions: in vivo; summary of the method: as §2
# [44] = AUC (0 to infinity) in female ICR mouse at 5 mg/kg, po; assay type: ADME, organism-based; parameters: time infinity, dose 5 mg/kg, route oral; conditions: plasma; summary of the method: as §4
# [45] = Cmax in male ICR mouse at 5 mg/kg, ip; assay type: ADME, organism-based; parameters: dose 5 mg/kg, route intraperitoneal; conditions: in vivo; summary of the method: as §3
# [46] = Oral bioavailability in male ICR mouse measured from AUC (0 to infinity) at 5 mg/kg; assay type: ADME, organism-based; conditions: in vivo; summary of the method: as §5
# [47] = Cmax in female ICR mouse at 1 mg/kg, iv; assay type: ADME, organism-based; parameters: dose 1 mg/kg, route intravenous; conditions: in vivo; summary of the method: as §2
# [48] = AUC (0 to t) in male ICR mouse at 5 mg/kg, ip; assay type: ADME, organism-based; parameters: dose 5 mg/kg, route intraperitoneal; conditions: plasma; summary of the method: as §3
structure (smiles),measurement,setting,value
CS(=O)(=O)c1ccc(-c2nnc(/C=C/c3nnc(-c4ccc(C#N)cc4)o3)n2-c2ccccc2Cl)nc1,bioavailability,[1],133%
same,Vd,[2],2.7 L/kg
same,AUC(0-inf),[3],11200 ng·h/mL
same,Cmax,[4],967 ng/mL
same,half-life,[5],2.63 h
same,Tmax,[6],0.25 h
same,inhibition,[7],inactive
same,clearance,[8],7.17 mL/min/kg
same,AUC(0-inf),[9],1680 ng·h/mL
same,MRT inf,[10],4.6 h
same,Cmax,[11],434 ng/mL
same,half-life,[12],2.89 h
same,MRT inf,[13],5.1 h
same,Tmax,[14],2 h
same,AUC(0-inf),[15],8270 ng·h/mL
same,F,Mus musculus [16],157%
same,AUC(0-t),[17],14100 ng·h/mL
same,bioavailability,[18],72.7%
same,AUC(0-inf),[19],2300 ng·h/mL
same,bioavailability,[20],59%
same,Tmax,[21],0.5 h
same,clearance,[22],10 mL/min/kg
same,Tmax,[23],0.25 h
same,MRT inf,[24],4.8 h
same,Cmax,[25],2660 ng/mL
same,bioavailability,[26],116%
same,F,Mus musculus [27],152%
same,half-life,[28],2.73 h
same,AUC(0-t),[29],1850 ng·h/mL
same,bioavailability,[30],122%
same,AUC(0-inf),[31],14100 ng·h/mL
same,MRT inf,[32],5.1 h
same,Vd,[33],2.2 L/kg
same,AUC(0-t),[34],6740 ng·h/mL
same,AUC(0-t),[35],1420 ng·h/mL
same,Tmax,[36],0.5 h
same,MRT inf,[37],4.1 h
same,Cmax,[38],871 ng/mL
same,half-life,[39],3.46 h
same,half-life,[40],2.6 h
same,IC50,Cytochrome P450 3A4,> 25 µM
same,AUC(0-t),[41],8250 ng·h/mL
same,Tmax,[42],0.5 h
same,MRT inf,[43],4.8 h
same,AUC(0-inf),[44],6750 ng·h/mL
same,Cmax,[45],2360 ng/mL
same,bioavailability,[46],99%
same,Cmax,[47],462 ng/mL
same,AUC(0-t),[48],11200 ng·h/mL
